Bioassay records (PubChem)
BaF3 tox: reduces parental Ba/F3 cell viability, JAK2V617F counter-screen; inhibition, % at 5.6 µM; CellTiter-Glo ATP luminescence; 220,000 tested, 1.1% active;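 active = inhibition above a per-campaign cutoff, the mean inhibition of all tested compounds plus 3 SD, cut at about 27% in these data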
MT stabilize HCS: microtubule stabilizers in HeLa cells | HeLa tubulin immunostaining HCS, 24 h; share of cells brighter than vehicle mean+2SD | % tubulin-high responders, % at 10 µM | 200,000 tested, 0.83% active;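 active = plate Z-score above 3 for both tubulin-high and condensed-nucleus cell shares, with cell loss under 80%, at 10 µM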;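 note: anti alpha tubulin signal scored within the nucleus-defined area of each cell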
IEC-6 tox: counter-screen for KLF5 inhibitors: cytotoxicity in IEC-6 cells; IEC-6 cytotoxicity, luminescence viability; AID 1825; inhibition, % at 5 µM; 290,000 tested, 0.78% active
Ba/F3 V617F tox: reduce viability of Ba/F3 cells dependent on JAK2V617F | 220,000 tested, 1.1% active | Ba/F3 EpoR-JAK2V617F viability, ATP luminescence | inhibition, % at 5.6 µM;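 active = inhibition above the campaign mean plus 3 SD over all tested compounds, cut at about 24% in these data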;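 note: cytokine-independent growth of Ba/F3 cells driven by EpoR plus mutant JAK2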
bCat nuc transl: modulators of beta-catenin nuclear translocation; HeLa beta-catenin nuclear translocation, immunofluorescence imaging; nuclear translocation activity, % at 5 µM; 190,000 tested, 0.3% active; AID 1665;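 active = nuclear translocation activity above 50% at 5 µM, with a well cell count of 50 or more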;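 note: per-cell ratio of nuclear to cytoplasmic median beta-catenin stain intensity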
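System: HeLa cells, endogenous beta-catenin; compound dosing: 5 µM primary single dose, 0.1% DMSO, 0.02–20 µM confirmation series; incubation: 24 h compound exposure at 37°C, 5% CO2; signal: beta-catenin immunofluorescence imaging with DAPI; evaluation: % activation, nuclear-to-cytoplasmic median beta-catenin signal ratio per cell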
APP 5UTR inh: APP translation inhibition. SH-SY5Y APP 5'UTR-luciferase reporter, luminescence. inhibition, % at 2 µM. 190,000 tested, 0.82% active;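 active = inhibition above a set limit, derived from the sample mean plus 3 SD, cut at about 45% in these data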
IEC-6 tox confirm: confirmation of cytotoxic compounds in rat IEC-6 intestinal epithelial cells; shares compounds with IEC-6 tox; IEC-6 rat intestinal epithelial viability, luminescence; inhibition, % at 5 µM; 1,900 tested, 63% active; AID 1907
Numbers stand for hits; 0 = inactive; - = no result shown. Shown are actives, neighbours in structure and some others; about 2.2% of the full set was active somewhere. Cut-off read from the data, not from the text of the source, unless noted: active = inhibition above about 22%; inactive = the rest.

SMILES	BaF3 tox	MT stabilize HCS	IEC-6 tox	Ba/F3 V617F tox	bCat nuc transl	APP 5UTR inh	IEC-6 tox confirm
OCCNc1nc2ccccc2nc1NCCO	0	-	0	0	0	-	-
Cc1ccc2[nH]c3c(NCc4ccccc4)ncnc3c2c1	-	-	30	-	-	-	0
O=C(Nc1ccc(NC(=O)c2ccco2)c(Cl)c1)c1ccccc1	0	0	0	0	0	0	-
Cc1cccc(OC(C)C(=O)N2CCCN(C)CC2)c1C (centres undefined)	-	-	0	-	-	-	-
CCOc1ccc2nc(-c3ccccc3)[nH]c2c1	54	42	42	71	78	0	30
O=C(Nc1cccc2ncccc12)c1ccc([N+](=O)[O-])o1	-	-	98	-	-	-	24
COc1ccc(C2c3cc(OC)c(OC)cc3CCN2S(C)(=O)=O)cc1OC (centres undefined)	57.5	0	36.4	75.5	0	0	0
Cc1cccc2c(C(=O)N3CCN(c4ccccc4)CC3)cc(-c3ccncc3)nc12	-	-	71.4	-	-	-	52.7
C=CCSc1nc2sc3c(c2c(=O)n1-c1ccc(C)cc1)CCN(C)C3	-	-	0	-	-	-	-
Cc1ccc(C2C(C#N)=C(N)Oc3cc(N)ccc32)cc1 (centres undefined)	-	-	0	-	-	-	-
COc1ccccc1OP(=O)(O)Oc1ccccc1OC	0	0	0	0	0	0	-
N#CC1=C(N)Oc2cc(N)ccc2C1c1cccc(Br)c1 (centres undefined)	-	-	81.2	-	-	-	54.1
COc1ccc(S(=O)(=O)N2CCCOC2CNC(=O)C(=O)NCCc2ccco2)cc1C (centres undefined)	-	-	28.5	-	-	-	0
O=C(CSc1cccc[n+]1[O-])Nc1ccccc1Oc1ccccc1	0	0	23.5	0	0	0	0
O=C(N/N=C/c1ccccc1O)c1ccc2c(c1)OCO2	-	-	76	-	-	-	0
OCCNc1nc2nonc2nc1NCCO	0	0	0	0	0	0	-
Cc1occc1C(=O)N/N=C/c1ccc(-c2ccccc2)cc1	-	-	27.5	-	-	-	31.1
CCO/N=C/c1ccc(OC)c(Oc2nc(OC)cc(OC)n2)c1	0	0	0	0	0	0	-
CCc1nnc(NC(=O)C2CCN(c3cnccn3)CC2)s1	0	0	0	0	0	0	-
O=C(Cc1ccccc1)NCC(=O)N1CCC2(CC1)NCCc1[nH]cnc12	-	-	0	-	-	-	-
O=C(NCC1COCCO1)c1ccc2nc(Cc3cccc(Cl)c3)oc2c1 (centres undefined)	-	-	0	-	-	-	-
CCOC(=O)C1CCCN(C2=NC(=O)/C(=C/c3ccc(N(C)C)cc3)S2)C1 (centres undefined)	-	-	0	-	-	-	-
COc1ccc(-c2nc(CCl)cs2)cc1	0	0	0	0	0	0	-
CCN1CCc2c(sc(NC(=O)c3ccc4ccccc4c3)c2C(N)=O)C1	-	-	45	-	-	-	0
Cn1c(=O)c2c(nc(NCC3CCCC(CN)C3)n2Cc2ccc(Cl)cc2Cl)n(C)c1=O (centres undefined)	-	-	60	-	-	-	39
SMILES	BaF3 tox	MT stabilize HCS	IEC-6 tox	Ba/F3 V617F tox	bCat nuc transl	APP 5UTR inh	IEC-6 tox confirm
CCN1/C(=C/c2ccc3cccc(C)c3[n+]2CC)Sc2ccccc21	89	0	32	98	-	0	36
Cc1c(C(=O)N2CCN(Cc3ccccc3)CC2)oc2c1C(=O)CC(C)(C)C2	-	-	0	-	-	-	-
COc1ccc(-n2ncc3c2CC(C)(C)CC3NC(=O)CCCN2CCCC2=O)cc1 (centres undefined)	-	-	0	-	-	-	-
O=C(Nc1ccc(NC(=O)c2ccc([N+](=O)[O-])o2)cc1Cl)c1ccco1	-	-	101	-	-	-	27
CCOc1ccc(C(C)=O)cc1CSC(=N)N	0	0	0	0	0	0	-
COc1cc(F)ccc1S(=O)(=O)N1CCN(c2ccccc2)CC1	-	-	0	-	-	-	-
COc1cc(OC)cc(C(=O)NCC(=O)Nc2ccc(-c3ccccc3)cc2)c1	-	-	30	-	-	-	0
COc1cc2c(c(OC)c1OC)-c1ccc(NC(=O)c3ccccc3)c(=O)cc1[C@@H](NC(C)=O)CC2	-	-	87	-	-	-	49
O=C(Nc1ccc(N2CCOCC2)cc1)c1ccc(Br)o1	-	-	0	-	-	-	-
COc1cc2c(cc1OC)CN(C(=S)Nc1ccccc1Cl)CC2	0	0	0	0	0	0	-
Cc1ccc(S(=O)(=O)/N=C2/C=C(Sc3ncn[nH]3)C(=O)c3ccccc32)cc1	72.0	0	25.6	73.1	0	64.2	0
COc1cc2[nH]c(=S)nc(NCc3cccc(Cl)c3)c2cc1OC	-	-	27	-	-	-	0
Cc1ccc2oc(C(=O)NCc3ccccc3)cc(=O)c2c1	-	-	0	-	-	-	-
C1=C(CCNc2ncnc3c2[nH]c2ccccc23)CCCC1	62.7	0	39.3	72.8	0	0	24.0
C=CCn1c(CNC(=O)c2ccccc2F)nnc1SCC(=O)N1CCOCC1	-	-	0	-	-	-	-
O=C(NCCCN1CCOCC1)c1sc2ccccc2c1Cl	0	0	0	0	0	0	-
O=C(Nc1ccc(N2CCN(C(=O)c3ccccc3)CC2)cc1)c1ccc2c(c1)OCO2	70	0	26	72	0	0	0
Cc1ccc(C)c(S(=O)(=O)N2CCN(C(=O)Cc3ccsc3)CC2)c1	-	-	0	-	-	-	-
COc1ccc2[nH]c3c(C)c4ccncc4c(C)c3c2c1	59.9	-	73.5	65.1	0	-	58.2
N#CC1=C(N)Oc2cc(N)ccc2C1c1cc(Br)cs1 (centres undefined)	-	-	24.1	-	-	-	0
C/C(=N\Nc1nc(C)cc(-c2ccccc2)n1)c1ccccc1	-	-	26	-	-	-	0
C/C(=N\NC(=O)c1c([N+](=O)[O-])c(C)nn1C)c1ccc(NC(=O)C2CCCC2)cc1	-	-	76.7	-	-	-	64.0
O=C(NCc1cccs1)C1CC(c2ccc(Cl)cc2)=NO1 (centres undefined)	0	0	0	0	0	0	-
Cc1ccccc1NS(=O)(=O)c1cc2c3c(c1)C(C)C(=O)N3CCC2 (centres undefined)	-	-	0	-	-	-	-
Cc1cccc(CSc2cccc3cccnc23)c1	0	0	32	0	-	0	37
SMILES	BaF3 tox	MT stabilize HCS	IEC-6 tox	Ba/F3 V617F tox	bCat nuc transl	APP 5UTR inh	IEC-6 tox confirm
C/C(=N\NC(=O)c1c([N+](=O)[O-])c(C)nn1C)c1ccc(NC(=O)c2ccc(C)o2)cc1	-	-	0	-	-	-	-
COc1ccc(/C=N/NC(=O)c2nc(-c3ccccc3)n(-c3ccccc3)n2)cc1	0	0	0	0	0	0	-
CC(=O)Nc1ccccc1OCC(=O)c1cc(C)n(Cc2cccs2)c1C	82	0	26	62	-	0	0
Cc1cccc(Cn2c(NCCO)nc3c2c(=O)n(C)c(=O)n3C)c1	0	0	0	0	0	0	-
C/C(=N\NC(=O)c1nnn(-c2nonc2N)c1CN(C)c1ccccc1)c1ccccc1O	-	-	51.2	-	-	-	49.9
Cc1ccc(-c2nnn(CC(=O)N3CCCCC3)n2)cc1	-	-	0	-	-	-	-
Cc1ccc(N2C(=O)c3cccc4c(N)ccc(c34)C2=O)c2cccnc12	85	-	86	92	67	-	74
O=C1CCC(C(=O)N2CCCO2)CN1Cc1cccc(C(F)(F)F)c1 (centres undefined)	-	-	0	-	-	-	-
